Data set [1] has as its system NIH3T3. Briefly: Cytotoxicity against mouse NIH/3T3 cells assessed as cell viability at 10 uM after 3 days by XTT-PMS assay relative to control. Format: cell-based. The following applies: nih3t3, 72 h. The method, boiled down: (§1)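 U2OS or NIH 3T3 cells (2.5 × 10^4 cells/mL) plated in 48-well format (n=4) and dosed with 10 µM compound for 3 days. XTT-PMS activated reagent then added for 4 h of colour development; formazan absorbance read at 475 nm.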

The target in data set [2] is T1, Protein-arginine deiminase type-2 (Homo sapiens, UniProt Q9Y2J8). Briefly: Inhibition of recombinant wild-type PAD2 (unknown origin) using N-alpha-Benzoyl-L-arginine ethyl ester as substrate preincubated for 15 mins followed by substrate addition measured after 15 mins by COLDER assay.
Data set [3] concerns U2OS. Briefly: Cytotoxicity against human U2OS cells after 3 days by XTT-PMS assay. The following applies: 72 h.
Data set [4] addresses T1, Protein-arginine deiminase type-2. The data set is described as follows: Binding affinity to recombinant wild-type PAD2 (unknown origin) assessed as mass shift of enzyme at 1:10 enzyme to compound ratio preincubated for 1 hr followed by overnight dialysis in double distilled water by MALDI mass spectrometric analysis.
Data set [5] concerns NIH3T3. The data set is described as follows: Cytotoxicity against mouse NIH/3T3 cells after 3 days by XTT-PMS assay. The following applies: NIH3T3, 72 h.
For data set [6], the target named is T2, Protein-arginine deiminase type-3 (Homo sapiens) (UniProt Q9ULW8).
T2 sequence (whole entry): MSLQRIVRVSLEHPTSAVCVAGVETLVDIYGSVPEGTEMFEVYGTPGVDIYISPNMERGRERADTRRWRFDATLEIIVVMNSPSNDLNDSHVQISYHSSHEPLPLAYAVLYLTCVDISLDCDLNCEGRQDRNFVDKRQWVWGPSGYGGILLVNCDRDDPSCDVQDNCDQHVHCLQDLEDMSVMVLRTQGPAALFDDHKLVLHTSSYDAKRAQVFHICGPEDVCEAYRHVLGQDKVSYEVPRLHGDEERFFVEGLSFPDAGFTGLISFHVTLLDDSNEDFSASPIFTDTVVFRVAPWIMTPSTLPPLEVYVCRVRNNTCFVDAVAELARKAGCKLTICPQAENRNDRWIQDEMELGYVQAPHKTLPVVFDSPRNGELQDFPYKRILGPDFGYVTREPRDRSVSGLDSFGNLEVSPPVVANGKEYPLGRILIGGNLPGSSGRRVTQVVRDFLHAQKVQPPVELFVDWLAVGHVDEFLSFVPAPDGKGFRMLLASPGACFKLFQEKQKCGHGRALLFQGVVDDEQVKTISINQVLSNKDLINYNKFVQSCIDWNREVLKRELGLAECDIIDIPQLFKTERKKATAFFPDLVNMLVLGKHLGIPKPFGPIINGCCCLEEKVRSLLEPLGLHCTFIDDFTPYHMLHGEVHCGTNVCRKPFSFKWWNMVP
The data set is described as follows: Irreversible inhibition of recombinant wild-type PAD3 (unknown origin) using N-alpha-Benzoyl-L-arginine amide as substrate assessed as residual activity at 170-fold excess of compound after 1 hr by dialysis method.

In data set [7] the target is T1, Protein-arginine deiminase type-2. The following applies: at 0.1 to 2.5 µM.
The target in data set [8] is T3, Protein-arginine deiminase type-4 (Homo sapiens, UniProt Q9UM07). Briefly: Irreversible inhibition of recombinant wild-type PAD4 (unknown origin) using N-alpha-Benzoyl-L-arginine ethyl ester as substrate assessed as residual activity at 170-fold excess of compound after 1 hr by dialysis method. The method, boiled down: (§2)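 Wild-type PAD2 or PAD4 (0.6 µM final) incubated 1 h with compound (170-fold excess) or no compound in Reaction Buffer, then dialysed 20 h against Long-Term Storage Buffer (Tris-HCl pH 7.6, 1 mM EDTA, 500 mM NaCl, 2 mM DTT, 10% glycerol). Residual activity measured with 10 mM BAEE, quenched in liquid N2, and expressed relative to separately dialysed untreated enzyme (100%).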

For data set [9], the target named is T1, Protein-arginine deiminase type-2. The data set is described as follows: Irreversible inhibition of recombinant wild-type PAD2 (unknown origin) using N-alpha-Benzoyl-L-arginine ethyl ester as substrate assessed as residual activity at 170-fold excess of compound after 1 hr by dialysis method. The method, boiled down:
as §2

Data set [10] concerns the target T4, Protein-arginine deiminase type-3 (Homo sapiens, UniProt Q9ULW8).
T4 sequence (Q9ULW8 whole entry): T2 sequence (whole entry)
The data set is described as follows: Inhibition of recombinant wild-type PAD3 (unknown origin) using N-alpha-Benzoyl-L-arginine amide as substrate preincubated for 15 mins followed by substrate addition measured after 15 mins by COLDER assay.

In data set [11] the target is T3, Protein-arginine deiminase type-4. The data set is described as follows: Binding affinity to recombinant wild-type PAD4 (unknown origin) assessed as mass shift of enzyme at 1:10 enzyme to compound ratio preincubated for 1 hr followed by overnight dialysis in double distilled water by MALDI mass spectrometric analysis.
Data set [12] deals with T5, Protein-arginine deiminase type-1 (Homo sapiens, UniProt Q9ULC6).
T5 sequence (Q9ULC6 whole entry): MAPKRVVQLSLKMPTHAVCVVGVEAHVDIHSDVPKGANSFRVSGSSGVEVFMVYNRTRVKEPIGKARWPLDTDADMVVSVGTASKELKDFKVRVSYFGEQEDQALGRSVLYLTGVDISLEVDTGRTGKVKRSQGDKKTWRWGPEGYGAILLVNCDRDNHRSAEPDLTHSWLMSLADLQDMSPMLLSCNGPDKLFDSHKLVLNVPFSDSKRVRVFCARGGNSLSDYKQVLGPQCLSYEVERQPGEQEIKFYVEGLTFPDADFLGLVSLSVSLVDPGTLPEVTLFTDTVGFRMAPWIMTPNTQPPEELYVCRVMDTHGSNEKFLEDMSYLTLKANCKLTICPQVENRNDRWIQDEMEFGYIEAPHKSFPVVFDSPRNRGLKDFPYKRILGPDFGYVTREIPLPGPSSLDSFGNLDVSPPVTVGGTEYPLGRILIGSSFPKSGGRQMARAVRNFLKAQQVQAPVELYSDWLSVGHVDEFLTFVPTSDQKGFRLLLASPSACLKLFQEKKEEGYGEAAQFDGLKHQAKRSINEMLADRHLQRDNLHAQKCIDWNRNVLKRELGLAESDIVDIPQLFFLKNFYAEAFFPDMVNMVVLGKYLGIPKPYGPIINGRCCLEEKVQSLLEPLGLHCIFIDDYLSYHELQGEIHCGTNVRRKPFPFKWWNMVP
The data set is described as follows: Inhibition of recombinant wild-type PAD1 (unknown origin) using N-alpha-Benzoyl-L-arginine amide as substrate preincubated for 15 mins followed by substrate addition measured after 15 mins by COLDER assay.

Data set [13] relates to Protein-arginine deiminase type-4 (Homo sapiens), Q9UM07 [C645A]. The data set is described as follows: Binding affinity to PAD4 C645A mutant (unknown origin) assessed as mass shift of enzyme at 1:10 enzyme to compound ratio preincubated for 1 hr followed by overnight dialysis in double distilled water by MALDI mass spectrometric analysis.
Data set [14] concerns the target T3, Protein-arginine deiminase type-4. The data set is described as follows: Binding affinity to recombinant wild-type PAD4 (unknown origin) assessed as mass shift of enzyme at 1:10 enzyme to compound ratio preincubated for 1 hr followed by overnight dialysis in double distilled water by MALDI mass spectrometric analysis in presence of superoxide dismutase.
Data set [15] relates to Protein-arginine deiminase type-4 (Homo sapiens), Q9UM07 [C645A]. Briefly: Binding affinity to PAD4 C645A mutant (unknown origin) assessed as mass shift of enzyme at 1:10 enzyme to compound ratio preincubated for 1 hr followed by overnight dialysis in double distilled water by MALDI mass spectrometric analysis in presence of catalase.
The test system of data set [16] is U2OS. The data set is described as follows: Cytotoxicity against human U2OS cells assessed as cell viability at 10 uM after 3 days by XTT-PMS assay relative to control. The settings on record: for viability at 10 µM: 72 h, read-out: Activity. The data set is classed as functional. The method, boiled down:
as §1

The target of data set [17] is T3, Protein-arginine deiminase type-4. The data set is described as follows: Competitive inhibition of recombinant wild-type PAD4 (unknown origin) at 1 to 50 uM by fluorescence polarization-ABPP assay in presence of RFA. The following applies: in the assay text read “gel-based competitive ABPP assay” for “fluorescence polarization-ABPP assay”. Summed up:
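Wild-type PAD4 (2 µM final) labelled with RFA (10 µM final) plus 10 mM calcium in the presence of competitor (0–50 µM final). Quenched with SDS loading buffer, boiled 20 min, run on 12% SDS-PAGE; in-gel fluorescence imaged and quantified.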

Data set [18] deals with Protein-arginine deiminase type-2 (Homo sapiens), Q9Y2J8 [C647A]. The data set is described as follows: Binding affinity to PAD2 C647A mutant (unknown origin) assessed as mass shift of enzyme at 1:10 enzyme to compound ratio preincubated for 1 hr followed by overnight dialysis in double distilled water by MALDI mass spectrometric analysis.
Data set [19] has as its target T6, Protein-arginine deiminase type-1 (Homo sapiens) (UniProt Q9ULC6).
T6 sequence (whole entry): T5 sequence (Q9ULC6 whole entry)
The data set is described as follows: Irreversible inhibition of recombinant wild-type PAD1 (unknown origin) using N-alpha-Benzoyl-L-arginine amide as substrate assessed as residual activity at 170-fold excess of compound after 1 hr by dialysis method.

Data set [20] has as its target T3, Protein-arginine deiminase type-4. Briefly: Binding affinity to recombinant wild-type PAD4 (unknown origin) assessed as mass shift of enzyme at 1:10 enzyme to compound ratio preincubated for 1 hr followed by overnight dialysis in double distilled water by MALDI mass spectrometric analysis in presence of catalase.
For data set [21], the system named is Protein-arginine deiminase type-4 (Homo sapiens), Q9UM07 [C645A]. The data set is described as follows: Binding affinity to PAD4 C645A mutant (unknown origin) assessed as mass shift of enzyme at 1:10 enzyme to compound ratio preincubated for 1 hr followed by overnight dialysis in double distilled water by MALDI mass spectrometric analysis in presence of superoxide dismutase.

The target in data set [22] is T3, Protein-arginine deiminase type-4. The data set is described as follows: Inhibition of recombinant wild-type PAD4 (unknown origin) using N-alpha-Benzoyl-L-arginine ethyl ester as substrate preincubated for 15 mins followed by substrate addition measured after 15 mins by COLDER assay.
Data set [23] shares this target. The data set is described as follows: Inhibition of recombinant wild-type PAD4 (unknown origin) using N-alpha-Benzoyl-L-arginine ethyl ester as substrate preincubated for 10 mins followed by substrate addition measured after 15 mins by COLDER assay.
For data set [24] the target is unchanged.
Data set [25] has as its target T1, Protein-arginine deiminase type-2. Briefly: Inhibition of recombinant wild-type PAD2 (unknown origin) using N-alpha-Benzoyl-L-arginine ethyl ester as substrate preincubated for 10 mins followed by substrate addition measured after 15 mins by COLDER assay.
The target of data set [26] is T3, Protein-arginine deiminase type-4. The following applies: 0.5 uM.
The target in data set [27] is T1, Protein-arginine deiminase type-2.

Calls of active or inactive are those of the source. The rule behind the calls is not given here.

Chain of Protein-arginine deiminase type-4 (Homo sapiens), Q9UM07 [C645A] (Q9UM07 whole entry C645A): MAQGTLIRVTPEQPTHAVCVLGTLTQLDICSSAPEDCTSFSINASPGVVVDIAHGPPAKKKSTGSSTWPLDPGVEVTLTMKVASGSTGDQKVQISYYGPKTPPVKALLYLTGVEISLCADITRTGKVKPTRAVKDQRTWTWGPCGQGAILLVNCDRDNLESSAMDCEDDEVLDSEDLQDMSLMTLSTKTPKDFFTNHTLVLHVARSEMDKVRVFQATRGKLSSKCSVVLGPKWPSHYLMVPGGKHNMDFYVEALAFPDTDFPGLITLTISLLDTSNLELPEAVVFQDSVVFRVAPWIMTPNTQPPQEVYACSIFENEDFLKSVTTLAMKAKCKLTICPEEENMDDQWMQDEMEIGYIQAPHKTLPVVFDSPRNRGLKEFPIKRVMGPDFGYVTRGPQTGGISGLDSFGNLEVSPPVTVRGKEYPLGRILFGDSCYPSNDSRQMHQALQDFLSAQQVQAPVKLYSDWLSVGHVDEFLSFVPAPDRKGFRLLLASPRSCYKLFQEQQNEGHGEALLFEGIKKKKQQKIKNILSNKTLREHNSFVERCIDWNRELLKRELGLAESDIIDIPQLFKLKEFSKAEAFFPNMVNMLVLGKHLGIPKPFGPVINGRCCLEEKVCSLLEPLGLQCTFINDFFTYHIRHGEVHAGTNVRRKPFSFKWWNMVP
T1 sequence (Q9Y2J8 whole entry): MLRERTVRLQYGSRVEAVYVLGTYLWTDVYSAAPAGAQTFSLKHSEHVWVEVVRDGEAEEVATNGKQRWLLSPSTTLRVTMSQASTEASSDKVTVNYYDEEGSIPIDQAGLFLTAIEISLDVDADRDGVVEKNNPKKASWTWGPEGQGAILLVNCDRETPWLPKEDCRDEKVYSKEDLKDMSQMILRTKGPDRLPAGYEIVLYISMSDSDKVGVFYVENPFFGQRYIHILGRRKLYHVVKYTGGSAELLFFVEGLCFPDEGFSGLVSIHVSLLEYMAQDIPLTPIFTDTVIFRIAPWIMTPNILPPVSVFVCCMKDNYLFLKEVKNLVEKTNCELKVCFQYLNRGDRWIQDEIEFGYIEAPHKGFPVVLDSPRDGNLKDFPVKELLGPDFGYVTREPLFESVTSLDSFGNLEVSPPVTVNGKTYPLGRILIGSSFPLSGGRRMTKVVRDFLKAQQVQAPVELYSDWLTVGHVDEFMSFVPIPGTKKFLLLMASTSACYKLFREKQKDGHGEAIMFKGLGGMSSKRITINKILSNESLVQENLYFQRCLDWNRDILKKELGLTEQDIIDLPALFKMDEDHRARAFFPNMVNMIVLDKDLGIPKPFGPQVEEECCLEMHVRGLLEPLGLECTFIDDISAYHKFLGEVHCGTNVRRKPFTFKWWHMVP
Chain of Protein-arginine deiminase type-2 (Homo sapiens), Q9Y2J8 [C647A] (Q9Y2J8 whole entry C647A): as the sequence (Q9Y2J8 whole entry) above, with C647A counted along it
T3 sequence (Q9UM07 whole entry): as the sequence (Q9UM07 whole entry C645A) above, with A645C counted along it

For the compound `NC1=CC(=O)c2ccc(-c3cccc(C(=O)O)n3)nc2C1=O`, the result with NIH3T3 [1] was Active. Further, the values for the IC50 in [2], in data set [10] and in data set [12] were 200 nM, 710 nM and 70 nM, respectively. The EC50 in the data set with U2OS [3] was found to be 58300 nM; with NIH3T3 [5], 61700 nM. Moreover, the result (in data set [4]; in data set [11]; in [13]; in data set [14]; in [15]; in the data set on U2OS [16]) was Active. Further, the outcome in [18], in data set [20] and in [21] was Active. Besides, the result in data set [6], in data set [8], in data set [9] and in data set [19] was inactive. Moreover, the inhibition result in data set [7] and in data set [17] was “Active” throughout.
Regarding `NC1=CC(=O)c2ccc(-c3ccccn3)nc2C1=O`, the IC50 was 640 nM in [22], 320 nM in data set [2], 130 nM in data set [10] and 950 nM in data set [12]. For the same compound, in the data set with NIH3T3 [1], the Activity entry is recorded as “<= 30%”. Also, the values for the EC50 in the data set with U2OS [3] and with NIH3T3 [5] were 400 nM and 600 nM, respectively. The result in [4], in [11], in data set [13], in data set [14], in [15] and in [18] was Active. In addition, the result in [20] and in [21] was Active. Moreover, the inhibition entry in data set [7], in [26] and in data set [17] was “Active” each time. Moreover, the Ki in data set [23] amounted to 20100 nM; in data set [25], 8080 nM. The values for the Kinact in data set [24] and in [27] were 0.12 min⁻¹ and 0.07 min⁻¹, respectively. The viability at 10 µM with U2OS [16] is not above 30%.
For `COC1=C(N)C(=O)c2nc(-c3nc(C(=O)O)c(C)c(-c4ccc(OC)c(OC)c4O)c3N)ccc2C1=O` [STREPTONIGRIN], the IC50 in data set [2] stood at 26100 nM; in data set [10], 430 nM; in [12], 48300 nM. The outcome in data set [4], in [11], in [13], in data set [14], in data set [15] and in data set [18] was Active. The outcome in [20] and in data set [21] was Active. Moreover, the inhibition result in data set [7] and in data set [17] was “Active” throughout.
Consider `NC1=CC(=O)c2cccnc2C1=O`, for which the IC50 in [22] was determined as 1000 nM; in data set [2] it was 740 nM; in data set [10] it was 170 nM; in data set [12], 960 nM. The Activity result in the data set with NIH3T3 [1] is listed as “<= 30%”. Further, the EC50 in the data set on U2OS [3] came to 800 nM; with NIH3T3 [5] it was 1100 nM. Moreover, the viability at 10 µM in the data set with U2OS [16] was not above 30%.
Regarding `COC1=C(Br)C(=O)c2ncccc2C1=O`, the IC50 in [22] was found to be 3300 nM; in [2], 6320 nM; in [10], 4400 nM; in [12], 4550 nM. Also, the outcome in the data set with NIH3T3 [1] was Active. In the data set on U2OS [16], the result was Active.
Turning to `NC1=C(Br)C(=O)c2cccnc2C1=O`, the Activity result in the data set on NIH3T3 [1] is “<= 30%”. In the data set with U2OS [16], the viability at 10 µM was not above 30%.

Values taken from ChEMBL document CHEMBL3112427, “Insights into the mechanism of streptonigrin-induced protein arginine deiminase inactivation” (Bioorg Med Chem, 2014).
